Data: ChEMBL document CHEMBL1150768, “Conformationally constrained analogues of N-(piperidinyl)-5-(4-chlorophenyl)-1-(2,4- dichlorophenyl)-4-methyl-1H-pyrazole-3-carboxamide (SR141716): design, synthesis, computational analysis, and biological evaluations” (J Med Chem, 2008)

Columns and labels:
Cannabinoid receptor 1 [1] = target: T1, Cannabinoid receptor 1 (Homo sapiens, UniProt P21554); assay: biochemical; format: cell-based, HEK293
Cannabinoid receptor 1 [2] = target: T1, Cannabinoid receptor 1; assay: biochemical; format: cell-based, CHO-K1
Cannabinoid receptor 2 [3] = target: T2, Cannabinoid receptor 2 (Homo sapiens, UniProt P34972); assay: Displacement of [3H]CP-55940 from human CB2 receptor expressed in CHO-K1 cells; format: cell-based
T2 sequence (P34972 whole entry): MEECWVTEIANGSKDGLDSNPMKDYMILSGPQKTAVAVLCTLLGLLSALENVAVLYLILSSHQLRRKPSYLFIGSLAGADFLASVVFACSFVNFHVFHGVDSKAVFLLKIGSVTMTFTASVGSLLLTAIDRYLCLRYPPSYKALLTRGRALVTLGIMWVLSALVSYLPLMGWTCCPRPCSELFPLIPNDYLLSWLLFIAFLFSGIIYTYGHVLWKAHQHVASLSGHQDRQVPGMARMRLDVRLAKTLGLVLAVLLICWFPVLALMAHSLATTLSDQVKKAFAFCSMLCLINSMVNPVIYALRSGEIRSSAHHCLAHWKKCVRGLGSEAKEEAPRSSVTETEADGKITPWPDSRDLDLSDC
How it was run: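 Human CB2 expressed in CHO-K1 cell membranes, […]. Nonspecific binding with 10 µM unlabeled agonist. Glass-fiber filtration, then liquid scintillation counting. Duplicates, 3-6 independent experiments.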

Cannabinoid receptor 1 [4] = target: T1, Cannabinoid receptor 1; assay: Binding affinity to CB1 receptor
How it was run: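 Membranes from HEK-293 cells expressing human CB1. […] incubated with tritiated agonist radioligand (7.2 nM) or [3H]SR141716 (20 nM) in 50 mM Tris-HCl, 1 mM EDTA, 3 mM MgCl2, 5 mg/mL BSA, pH 7.4, for 1 h at 30 °C. Nonspecific binding taken with 10 µM unlabeled ligand. Filtration, then scintillation counting. Duplicates, 3-6 independent experiments.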

Cannabinoid receptor 2 [5] = target: T2, Cannabinoid receptor 2; assay: Binding affinity to CB2 receptor
How it was run: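 Human CB2 expressed in CHO-K1 cell membranes, […]. Displacement of tritiated agonist radioligand (ca. 130 Ci/mmol, 7.2 nM) in Tris-HCl/EDTA/MgCl2/BSA buffer at pH 7.4, 1 h at 30 °C. Nonspecific binding with 10 µM unlabeled agonist. Glass-fiber filtration, then liquid scintillation counting. Duplicates, 3-6 independent experiments.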

Homo sapiens = species: Homo sapiens; assay: Selectivity for human CB2 receptor over human CB1 receptor

T1 sequence (P21554 whole entry): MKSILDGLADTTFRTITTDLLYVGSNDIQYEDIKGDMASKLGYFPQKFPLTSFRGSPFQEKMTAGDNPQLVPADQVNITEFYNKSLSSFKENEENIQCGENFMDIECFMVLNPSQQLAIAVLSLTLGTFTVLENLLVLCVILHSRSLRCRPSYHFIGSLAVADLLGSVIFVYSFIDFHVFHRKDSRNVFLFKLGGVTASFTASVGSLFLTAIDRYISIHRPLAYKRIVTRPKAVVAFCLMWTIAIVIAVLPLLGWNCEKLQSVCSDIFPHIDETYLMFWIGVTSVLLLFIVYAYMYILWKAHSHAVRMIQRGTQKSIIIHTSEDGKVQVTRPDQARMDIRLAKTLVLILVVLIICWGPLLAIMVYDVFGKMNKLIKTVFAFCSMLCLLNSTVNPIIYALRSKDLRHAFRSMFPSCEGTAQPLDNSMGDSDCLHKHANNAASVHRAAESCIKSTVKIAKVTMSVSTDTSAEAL

Row | Structure (SMILES) | Ki (Cannabinoid receptor 1 [1]) [nM] | Ki (Cannabinoid receptor 1 [2]) [nM] | Ki (Cannabinoid receptor 2 [3]) [nM] | Ratio (Homo sapiens) | Ki (Cannabinoid receptor 1 [4]) [nM] | Ki (Cannabinoid receptor 2 [5]) [nM]
1 | Cc1c(C(=O)NN2CCCCC2)nn(-c2ccc(Cl)cc2Cl)c1-c1ccc(Cl)cc1Cl | 34.2 | 17.9 | 1040 | – | – | –
2 | O=C(NN1CCCCC1)c1nn(-c2ccc(Cl)cc2Cl)c2c1CCCc1cc(Cl)ccc1-2 | 18.4 | 5.55 | – | – | 0.00035 | 20
3 | Cc1cc(Cl)cc(C)c1-c1c(C)c(C(=O)NN2CCCCC2)nn1-c1ccc(Cl)cc1Cl | 194 | 116 | 758 | – | – | –
4 | O=C(NN1CCCCC1)c1nn(-c2ccc(Cl)cc2Cl)c2c1CCc1cc(Cl)ccc1-2 | – | – | – | – | 15 | 230
5 | Cc1c(C(=O)NN2CCCCC2)nn2c3ccc(Cl)cc3c3cc(Cl)ccc3c12 | – | – | – | 80 | – | –
6 | O=C(NN1CCCCC1)c1nn(-c2ccc(Cl)cc2Cl)c2c1CCCCc1cc(Cl)ccc1-2 | 40.9 | 14.7 | 492 | – | – | –

Now from value to compound, other results behind:

Row | Ki (Cannabinoid receptor 1 [1]) [nM] | Ki (Cannabinoid receptor 1 [2]) [nM] | Ki (Cannabinoid receptor 2 [3]) [nM] | Ratio (Homo sapiens) | Structure (SMILES) | Ki (Cannabinoid receptor 1 [4]) [nM] | Ki (Cannabinoid receptor 2 [5]) [nM]
7 | 251 | 152 | 1780 | – | Cc1cc(Cl)ccc1-c1c(C)c(C(=O)NN2CCCCC2)nn1-c1c(Cl)cc(Cl)cc1Cl | – | –
8 | 16.1 | 5.83 | 1120 | – | Cc1cc(Cl)ccc1-c1c(C)c(C(=O)NN2CCCCC2)nn1-c1ccc(Cl)cc1Cl | – | –
9 | 261 | 148 | 1110 | – | Cc1c(C(=O)NN2CCCCC2)nn(-c2c(Cl)cc(Cl)cc2Cl)c1-c1ccc(Cl)cc1Cl | – | –
